Results taken from BindingDB's records for doi:10.1016/j.bmc.2009.05.079 (Universidad De Valencia, 2009).

Biological target: D(2) dopamine receptor (Rattus norvegicus, UniProt P61169)
Test: Displacement of [3H]raclopride from dopamine D2 receptor in Wistar rat striatal membrane by liquid scintillation counting
In short: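 Female Wistar rat striatal membranes were washed at 49,000g and resuspended in Tris-ions buffer, pH 7.4. [3H]-raclopride displacement was read by filtration, cold-buffer washes and scintillation counting. Ki was derived using KD 1,25 nM; 3–6 independent determinations in duplicate, mean SEM.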

D(2) dopamine receptor, sequence (P61169 whole entry): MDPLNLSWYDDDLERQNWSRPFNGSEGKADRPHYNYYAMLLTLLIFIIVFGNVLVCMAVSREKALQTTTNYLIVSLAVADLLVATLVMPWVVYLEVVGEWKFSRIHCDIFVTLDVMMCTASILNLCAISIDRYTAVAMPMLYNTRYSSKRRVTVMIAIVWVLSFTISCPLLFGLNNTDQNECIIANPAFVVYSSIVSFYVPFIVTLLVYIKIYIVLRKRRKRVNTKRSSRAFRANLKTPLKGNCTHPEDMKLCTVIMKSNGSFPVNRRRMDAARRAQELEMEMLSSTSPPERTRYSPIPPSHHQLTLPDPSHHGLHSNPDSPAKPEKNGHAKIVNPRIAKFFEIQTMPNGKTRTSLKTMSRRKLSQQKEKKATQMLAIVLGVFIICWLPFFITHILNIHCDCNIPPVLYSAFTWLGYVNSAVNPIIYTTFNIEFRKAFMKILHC

CCCCC1NCCc2cc(Cl)c(O)cc21 (stereo unspecified) [1-Butyl-6-chloro-7-hydroxy-1,2,3,4-tetrahydroisoquinoline] gave a Ki of 76 nM.
